Measurements reported in ChEMBL document CHEMBL1125117, “Substituted 1,3-dihydro-2H-pyrrolo[2,3-b]pyridin-2-ones as potential antiinflammatory agents” (1990).

Assays:
[1] = target: Cyclooxygenase (Homo sapiens) (UniProt P35354+P23219); test: In vitro inhibitory activity against Prostaglandin G/H synthase in human platelets; parameters: concentration or dose not given beside the values; conditions: concentration not given here
Summary of the method: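 Human platelets (2×10^5/mL) in HEPES buffer with 0.5 mM EGTA and 1.5 mM CaCl2, incubated 4 min with compound in DMSO vehicle. Then given [14C]arachidonic acid and A23187 ionophore for 5 min and stopped with methanol. HHT was measured by reverse-phase HPLC. Reported as % inhibition of HHT versus vehicle, at 15 μM.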

Rattus norvegicus [2] = test: In vivo effect on prostaglandin and leukotriene mediated production in rat pleural cavity was assessed by the inhibition of cell influx in 5-lipoxygenase/ cyclooxygenase at dose 40 mg/kg; format: functional
Summary of the method: (§1)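 Rat reversed passive Arthus pleurisy, oral dosing 1 h before challenge. BSA given iv (5 mg), then rabbit anti-BSA IgG intrapleurally 30 min later. At 4 h, exudate was collected into indomethacin/NDGA and its volume recorded. Neutrophils were counted by Coulter counter. TXB2 and LTE4 in ethanol-extracted supernatant were measured by RIA with tritiated recovery spikes. Reported as % inhibition versus control.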

Rattus norvegicus [3] = test: In vivo antiinflammatory activity against edema formation in the injected(primary) paw of the rat(before edema stimulation) at dose 25 mg/kg; format: functional
Summary of the method: (§2)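 Adjuvant arthritis in rats, prophylactic regimen. Oral dosing began 1 h before challenge and continued for 21 consecutive days. Heat-killed M. tuberculosis in paraffin oil (6 mg/mL), 0.1 mL injected into the left hind paw, with methylcellulose-treated controls. Both hind paw volumes measured by plethysmograph on day 21. Reported as % change relative to control.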

Rattus norvegicus [4] = test: In vivo antiinflammatory activity against edema formation in the noninjected(secondary) paw of the rat (before edema stimulation) at dose 25 mg/kg; format: functional; summary of the method: as §2
Rattus norvegicus [5] = test: In vivo effect on prostaglandin and leukotriene mediated production in rat pleural cavity was assessed by the inhibition of TXB2 in 5-lipoxygenase/ cyclooxygenase at dose 40 mg/kg; format: functional; summary of the method: as §1
Rattus norvegicus [6] = test: In vivo effect on prostaglandin and leukotriene mediated production in rat pleural cavity was assessed by the inhibition of fluid volume in 5-lipoxygenase/ cyclooxygenase at dose 40 mg/kg; format: functional; summary of the method: as §1
Rattus norvegicus [7] = test: In vivo effect on prostaglandin and leukotriene mediated production in rat pleural cavity was assessed by the inhibition of LTE4 in 5-lipoxygenase/ cyclooxygenase at dose 40 mg/kg
Rattus norvegicus [8] = test: In vivo inhibitory activity against cells in reverse passive Arthus reaction (RPAR) assay at dose 25 mg/kg in the pleural cavity of rats.; format: functional
Summary of the method: (§3)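 Male rats, five per group, dosed orally 1 h before iv BSA antigen (5 mg). Rabbit anti-BSA IgG (0.5 mg) given intrapleurally 30 min later. At 4 h, pleural exudate volume was measured and neutrophils counted (Coulter) after saline-EDTA lavage. Reported as % reduction in cells and fluid relative to control.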

Rattus norvegicus [9] = test: In vivo inhibitory activity against fluid in reverse passive Arthus reaction (RPAR) assay at dose 25 mg/kg in the pleural cavity of rats.; format: functional; summary of the method: as §3
[10] = target: T1, Polyunsaturated fatty acid 5-lipoxygenase (Homo sapiens) (UniProt P09917); test: In vitro inhibitory activity against 5-lipoxygenase in human polymorphonuclear (PMN) cells; conditions: concentration not given here
T1 sequence (whole entry): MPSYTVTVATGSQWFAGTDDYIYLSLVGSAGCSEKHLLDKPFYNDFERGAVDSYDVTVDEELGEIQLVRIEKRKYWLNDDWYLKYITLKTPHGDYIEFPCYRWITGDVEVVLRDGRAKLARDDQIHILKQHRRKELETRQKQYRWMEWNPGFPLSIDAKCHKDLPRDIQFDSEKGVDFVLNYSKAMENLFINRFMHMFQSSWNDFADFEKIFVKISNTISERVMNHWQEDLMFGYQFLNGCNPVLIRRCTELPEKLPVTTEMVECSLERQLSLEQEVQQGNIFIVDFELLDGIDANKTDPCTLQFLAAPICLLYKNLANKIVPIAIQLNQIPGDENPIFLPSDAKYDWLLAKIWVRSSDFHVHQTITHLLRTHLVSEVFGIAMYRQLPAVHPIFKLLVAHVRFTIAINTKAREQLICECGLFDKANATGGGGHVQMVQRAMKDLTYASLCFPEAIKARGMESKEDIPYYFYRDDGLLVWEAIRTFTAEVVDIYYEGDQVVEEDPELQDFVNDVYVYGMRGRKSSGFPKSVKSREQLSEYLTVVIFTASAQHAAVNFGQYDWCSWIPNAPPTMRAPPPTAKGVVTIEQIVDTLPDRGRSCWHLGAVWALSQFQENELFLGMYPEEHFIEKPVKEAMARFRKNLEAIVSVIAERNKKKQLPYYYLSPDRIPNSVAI
Summary of the method: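 Human PMN neutrophils (2×10^7 cells/mL) in HEPES buffer with 1 mM CaCl2, preincubated 4 min with test compound in DMSO vehicle. Then stimulated with [14C]arachidonic acid plus calcium ionophore A23187 for 5 min and stopped with methanol. 5-HETE was quantitated by HPLC. Reported as % inhibition versus vehicle, tested at 15 μM.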

Rattus norvegicus [11] = test: In vivo effect on prostaglandin and leukotriene mediated production in rat pleural cavity was assessed by the inhibition of fluid volume in 5-lipoxygenase/ cyclooxygenase at dose 20 mg/kg; format: functional; summary of the method: as §1
Rattus norvegicus [12] = test: In vivo effect on prostaglandin and leukotriene mediated production in rat pleural cavity was assessed by the inhibition of cell influx in 5-lipoxygenase/ cyclooxygenase at dose 20 mg/kg; format: functional; summary of the method: as §1
Rattus norvegicus [13] = test: In vivo effect on prostaglandin and leukotriene mediated production in rat pleural cavity was assessed by the inhibition of LTE4 in 5-lipoxygenase/ cyclooxygenase at dose 20 mg/kg
Rattus norvegicus [14] = test: In vivo effect on prostaglandin and leukotriene mediated production in rat pleural cavity was assessed by the inhibition of TXB2 in 5-lipoxygenase/ cyclooxygenase at dose 20 mg/kg; format: functional; summary of the method: as §1

inhibition [1] [%]	inhibition [10] [%]	SMILES	inhibition in vivo at 40 mg/kg (Rattus norvegicus [2]) [%]	inhibition in vivo at 25 mg/kg (Rattus norvegicus [3]) [%]	inhibition in vivo at 25 mg/kg (Rattus norvegicus [4]) [%]	inhibition in vivo at 40 mg/kg (Rattus norvegicus [5]) [%]	inhibition in vivo at 40 mg/kg (Rattus norvegicus [6]) [%]	LTE4 inhibition (Rattus norvegicus [7]) [%]	ED50 (Rattus norvegicus [8]) [mg/kg]	ED50 (Rattus norvegicus [9]) [mg/kg]	inhibition in vivo at 20 mg/kg (Rattus norvegicus [11]) [%]	inhibition in vivo at 20 mg/kg (Rattus norvegicus [12]) [%]	LTE4 inhibition (Rattus norvegicus [13]) [%]	inhibition in vivo at 20 mg/kg (Rattus norvegicus [14]) [%]
0	0	CC1(C)C(=O)N(c2ccccc2)c2ncccc21	70	0	24	54	60	54	21.9	35.1	–	–	–	–
0	2	CC1(C)C(=O)N(c2ccc(F)cc2)c2ncccc21	–	0	48	–	–	–	4.5	29.5	43	70	36	53
